How the values were obtained:
[1] = system: RA patients with an inadequate response to MTX; test: Study 1; format: in vivo, human
Method in brief: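 Randomized, double-blind, placebo-controlled trial at one site, 36 RA patients. Patients had MTX for ≥6 months and a stable 7.5–25 mg/week dose for ≥4 weeks, continued throughout. Oral capsules for 4 weeks: 200 mg once daily or 100 mg twice daily. ACR20/50/70 responses, DAS28-CRP and ACR core components (pain VAS, HAQ DI) scored as change from baseline. Intent-to-treat population.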

[2] = system: RA patients; test: Study 1, treatment‐emergent adverse events; format: in vivo, human; conditions: study 1
Method in brief: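 Both double-blind, placebo-controlled trials in RA patients on stable MTX. Oral capsules daily for 4 weeks, with 7–10-day follow-up: 200 mg once daily or 100 mg twice daily (study 1); 30, 75, 150 or 300 mg once daily (study 2). At every visit: AEs, vital signs, hematology, serum biochemistry, coagulation and urinalysis. EKG at baseline and follow-up, plus week 4 in study 1. Safety population, descriptive treatment-emergent AE summaries.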

O=C(Nc1nc2cccc(-c3ccc(CN4CCS(=O)(=O)CC4)cc3)n2n1)C1CC1 [Filgotinib]
ACR20 responders at week 4 ([1]; 100 mg twice daily, study 1): 11 (91.7) no. (%) | ACR50 responders at week 4 ([1]; 100 mg twice daily, study 1): 4 (33.3) no. (%) | DAS28‐CRP, mean change from baseline at week 4 ([1]; 100 mg twice daily, study 1): −2.81 | HAQ DI score, mean change from baseline at week 4 ([1]; 100 mg twice daily, study 1): −0.52 | Patient's assessment of pain, mean change from baseline at week 4 ([1]; 100 mg twice daily, study 1): −29.8 0–10‐cm VAS | Patient's global assessment of disease activity, mean change from baseline at week 4 ([1]; 100 mg twice daily, study 1): −25.8 0–10‐cm VAS | Physician's global assessment of disease activity, mean change from baseline at week 4 ([1]; 100 mg twice daily, study 1): −35.0 0–10‐cm VAS | Remission rate (DAS28‐CRP <2.6) at week 4 ([1]; 100 mg twice daily, study 1): 3 (25.0) no. (%) | SJC66, mean change from baseline at week 4 ([1]; 100 mg twice daily, study 1): −15.4 | Serum CRP, mean change from baseline at week 4 ([1]; 100 mg twice daily, study 1): -13.84 mg/L | TJC68, mean change from baseline at week 4 ([1]; 100 mg twice daily, study 1): −36.3 | time to normalization of serum CRP level ([1]; 200 mg once daily and 100 mg twice daily, study 1): ≤ 1 week | ACR20 responders at week 4 ([1]; 200 mg once daily, study 1): 9 (75.0) no. (%) | ACR50 responders at week 4 ([1]; 200 mg once daily, study 1): 2 (16.7) no. (%) | DAS28‐CRP, mean change from baseline at week 4 ([1]; 200 mg once daily, study 1): −2.23 | HAQ DI score, mean change from baseline at week 4 ([1]; 200 mg once daily, study 1): −0.57 | Patient's assessment of pain, mean change from baseline at week 4 ([1]; 200 mg once daily, study 1): −24.3 0–10‐cm VAS | Patient's global assessment of disease activity, mean change from baseline at week 4 ([1]; 200 mg once daily, study 1): −23.8 0–10‐cm VAS | Physician's global assessment of disease activity, mean change from baseline at week 4 ([1]; 200 mg once daily, study 1): −26.7 0–10‐cm VAS | Remission rate (DAS28‐CRP <2.6) at week 4 ([1]; 200 mg once daily, study 1): 2 (16.7) no. (%) | SJC66, mean change from baseline at week 4 ([1]; 200 mg once daily, study 1): −12.8 | Serum CRP, mean change from baseline at week 4 ([1]; 200 mg once daily, study 1): -35.05 mg/L | TJC68, mean change from baseline at week 4 ([1]; 200 mg once daily, study 1): −23.1 | patients achieving an ACR20 response ([1]; study 1, all filgotinib‐treated patients, end of 4 weeks): > 83% | treatment-related TEAE: Abdominal discomfort ([2]; 100 mg twice daily): 1 (8.3) number (%) of patients | treatment-related TEAE: Abdominal pain, upper ([2]; 100 mg twice daily): 0 number (%) of patients | treatment-related TEAE: Aspartate aminotransferase increased ([2]; 100 mg twice daily): 0 number (%) of patients | treatment-related TEAE: Blood amylase increased ([2]; 100 mg twice daily): 0 number (%) of patients | treatment-related TEAE: Blood and lymphatic system disorders ([2]; 100 mg twice daily): 0 number (%) of patients | treatment-related TEAE: Blood triglycerides increased ([2]; 100 mg twice daily): 0 number (%) of patients | treatment-related TEAE: Cystitis, noninfectious ([2]; 100 mg twice daily): 0 number (%) of patients | treatment-related TEAE: Duodenogastric reflux ([2]; 100 mg twice daily): 0 number (%) of patients | treatment-related TEAE: Ear and labyrinth disorders ([2]; 100 mg twice daily): 0 number (%) of patients | treatment-related TEAE: Gastrointestinal disorders ([2]; 100 mg twice daily): 2 (16.7) number (%) of patients | treatment-related TEAE: Gastrointestinal pain ([2]; 100 mg twice daily): 0 number (%) of patients | treatment-related TEAE: General disorders and administration site reactions ([2]; 100 mg twice daily): 0 number (%) of patients | treatment-related TEAE: Gingival bleeding ([2]; 100 mg twice daily): 0 number (%) of patients | treatment-related TEAE: Infections and infestations ([2]; 100 mg twice daily): 0 number (%) of patients | treatment-related TEAE: Laboratory findings ([2]; 100 mg twice daily): 1 (8.3) number (%) of patients | treatment-related TEAE: Lipase increased ([2]; 100 mg twice daily): 1 (8.3) number (%) of patients | treatment-related TEAE: Musculoskeletal and connective tissue disorders ([2]; 100 mg twice daily): 0 number (%) of patients | treatment-related TEAE: Nervous system disorders ([2]; 100 mg twice daily): 1 (8.3) number (%) of patients | treatment-related TEAE: Renal and urinary disorders ([2]; 100 mg twice daily): 0 number (%) of patients | treatment-related TEAE: Abdominal discomfort ([2]; 200 mg once daily): 0 number (%) of patients | treatment-related TEAE: Abdominal pain, upper ([2]; 200 mg once daily): 1 (8.3) number (%) of patients | treatment-related TEAE: Aspartate aminotransferase increased ([2]; 200 mg once daily): 0 number (%) of patients | treatment-related TEAE: Blood amylase increased ([2]; 200 mg once daily): 0 number (%) of patients | treatment-related TEAE: Blood and lymphatic system disorders ([2]; 200 mg once daily): 0 number (%) of patients | treatment-related TEAE: Blood triglycerides increased ([2]; 200 mg once daily): 0 number (%) of patients | treatment-related TEAE: Cystitis, noninfectious ([2]; 200 mg once daily): 0 number (%) of patients | treatment-related TEAE: Duodenogastric reflux ([2]; 200 mg once daily): 0 number (%) of patients | treatment-related TEAE: Ear and labyrinth disorders ([2]; 200 mg once daily): 0 number (%) of patients | treatment-related TEAE: Gastrointestinal disorders ([2]; 200 mg once daily): 2 (16.7) number (%) of patients | treatment-related TEAE: Gastrointestinal pain ([2]; 200 mg once daily): 0 number (%) of patients | treatment-related TEAE: General disorders and administration site reactions ([2]; 200 mg once daily): 0 number (%) of patients

Reference: publication PMC5656813 (Arthritis & Rheumatology (Hoboken, N.j.), 2017)
